Rows were chosen to be rich in hits. Some 1.6% of all compounds tested hit in one or more screens of this group.
LANA-H2B inh: blocks KSHV LANA binding to histone H2A/H2B. Q9QR71. cell-free LANA-H2A/H2B peptide, fluorescence polarization. inhibition, % (test concentration not listed). 320,000 tested, 0.6% active; in the data active = inhibition mostly above about 10%, no sharp cut-off; inactive = mostly below about 6.7%
Target sequence (Q9QR71 whole entry, looked up): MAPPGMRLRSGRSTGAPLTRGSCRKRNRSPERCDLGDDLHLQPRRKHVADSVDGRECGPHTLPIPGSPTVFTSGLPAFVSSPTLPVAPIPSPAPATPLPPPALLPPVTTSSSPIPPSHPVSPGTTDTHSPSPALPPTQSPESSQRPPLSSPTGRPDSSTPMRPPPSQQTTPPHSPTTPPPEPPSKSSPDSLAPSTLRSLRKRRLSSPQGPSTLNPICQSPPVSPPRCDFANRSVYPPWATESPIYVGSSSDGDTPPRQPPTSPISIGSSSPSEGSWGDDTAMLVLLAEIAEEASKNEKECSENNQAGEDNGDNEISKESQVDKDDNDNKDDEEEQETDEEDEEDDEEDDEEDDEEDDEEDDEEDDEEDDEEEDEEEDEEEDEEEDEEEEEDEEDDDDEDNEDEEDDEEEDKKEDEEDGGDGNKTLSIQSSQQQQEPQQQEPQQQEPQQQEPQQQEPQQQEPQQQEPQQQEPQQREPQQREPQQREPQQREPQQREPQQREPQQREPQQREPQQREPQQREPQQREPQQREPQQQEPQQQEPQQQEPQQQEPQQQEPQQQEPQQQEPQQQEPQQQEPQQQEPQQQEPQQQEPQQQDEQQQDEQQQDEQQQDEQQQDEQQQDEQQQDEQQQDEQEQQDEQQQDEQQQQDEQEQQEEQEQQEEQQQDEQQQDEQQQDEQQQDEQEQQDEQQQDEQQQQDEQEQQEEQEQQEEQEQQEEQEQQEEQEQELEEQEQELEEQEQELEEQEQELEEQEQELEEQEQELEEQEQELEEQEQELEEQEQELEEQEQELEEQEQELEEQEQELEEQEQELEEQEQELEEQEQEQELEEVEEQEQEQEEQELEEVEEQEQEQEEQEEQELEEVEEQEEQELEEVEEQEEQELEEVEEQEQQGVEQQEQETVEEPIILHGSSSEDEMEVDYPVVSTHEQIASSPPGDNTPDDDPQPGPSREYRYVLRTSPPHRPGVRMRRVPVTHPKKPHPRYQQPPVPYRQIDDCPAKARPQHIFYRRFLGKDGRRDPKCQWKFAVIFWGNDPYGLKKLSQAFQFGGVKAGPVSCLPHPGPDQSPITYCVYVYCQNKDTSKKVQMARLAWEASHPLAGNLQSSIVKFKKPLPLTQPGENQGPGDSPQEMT
HDAC3 inhib: human HDAC3 inhibition | recombinant HDAC3, fluorogenic peptide/trypsin coupled, fluorescence | inhibition, % at 8.3 µM | 320,000 tested, 0.15% active | O15379; in the data active = inhibition above about 26%, passing the limit was not always enough; inconclusive = no clear call, values can overlap the other calls
JMJD2C inh: inhibitors of human GASC-1 (JMJD2C) demethylase. GST-JMJD2C(1-420) H3K9me3 demethylation, DELFIA europium. inhibition, % at 2.35 µM. 330,000 tested, 0.069% active. AID 2099;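 active = more than half of a compound's replicate wells show inhibition beyond 50%, single wells judged on their own value; inconclusive = some, but no more than half, of replicates pass 50% inhibition; inactive = no replicate passes 50% inhibition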;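 also: signal counts dimethyl H3K9 product captured on neutravidin plate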
DSG3 Ab inh: inhibitors of pemphigus antibody binding to human desmoglein-3; binding (percent of control), % at 10 µM; DSG3-coupled beads, scFv-anti-DSG3-GFP binding, flow cytometry; active compounds read low; 310,000 tested, 0.48% active; AID 588358;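 active = binding more than 3 SD below its plate's average and above zero; inconclusive = below that plate limit but binding exactly zero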;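 also: hits lower antibody fragment binding to DSG3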
T cell HTS: modulates CD8 T cell binding to vesicles; response (vesicle binding), % at 7 µM; 2C CD8+ T cell-vesicle binding, flow cytometry; active compounds read low; 330,000 tested, 0.068% active; AID 2052;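 active = response, share of CD8 T cells binding vesicles, and their 90th percentile fluorescence all below set limits, cut at about 80% in these data, passing the limit was not always enough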;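 also: values below 100% mean blocked vesicle binding to the CD8+ T cells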
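Also added: QL9-peptide-loaded Drosophila micro-vesicles bearing Ld, ICAM-1 and B7-1; Test system: purified 2C TCR transgenic mouse naive CD8+ T cells; Measured by: cytometric PE anti-B7-1 and Alexa647 anti-CD8 signals after 1% paraformaldehyde fixation; Timing: binding step 1.5 h, 37 °C, antibody labelling 20 min, ice.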
Arrestin-AP2 inh: inhibitors of human beta-arrestin and AP2 interaction. FITC-arrestin peptide / GST-AP2 beads, flow cytometry; AP2 beta2 appendage carries R879A mutation. inhibition, % at 10 µM. 340,000 tested, 0.31% active. AID 504490;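 active = inhibition above a set limit, near 3 SD of compounds lacking own fluorescence, cut at about 54% in these data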
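Material – AP2 appendage R879A on GSH beads · Buffer or medium – PBS with 0.05% Tween 20 and 0.1% BSA · Probe or stimulus – fluorescein-tagged arrestin peptide at 50 nM final · Incubation – compound with beads 12 min RT, then probe 1 h RT · Detection – high-throughput flow cytometry of beads, ex 488, em 535 nm · Evaluation – percent response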
Of the large screens only hits and unclear results are named; the others gave an inactive call; ! = not active in a repeat.

C/C(=N\N=C(N)N)c1ccc(C)c(C)c1	LANA-H2B inh 14.6
COc1cc(OC)c2c(O)c3c(c(-c4c5c(c(O)c6c(OC)cc(OC)cc46)CO[C@@H](C)[C@H]5O)c2c1)[C@H](O)[C@H](C)OC3	DSG3 Ab inh 74
O=C(CCC(=O)c1cccs1)OCc1ccc([N+](=O)[O-])cc1	none (no result: DSG3 Ab inh)
O=C(COC(=O)c1ccc([N+](=O)[O-])o1)NC1CCCc2ccccc21 (stereo not drawn)	none
COc1cccc2c1C(=O)c1c(O)c3c(c(O)c1C2=O)C[C@@](O)(C(=O)CO)C[C@@H]3O[C@H]1C[C@H](N)[C@H](O)[C@H](C)O1	LANA-H2B inh 24.6 (no result: DSG3 Ab inh, T cell HTS)
O=C(OCC(=O)N1CCOCC1)c1cccc(S(=O)(=O)N2CCCc3ccccc32)c1	none
O=C(COC(=O)/C=C/c1cccc(Cl)c1)Nc1c(F)cccc1F	DSG3 Ab inh -5.5
COc1ccccc1/C=N/NC(=O)c1ccc(CN2C(=O)c3cccc4cccc2c34)cc1	DSG3 Ab inh 65.3
CC(NC(=O)c1cccc(S(=O)(=O)N2CCc3ccccc32)c1)c1ccco1 (stereo not drawn)	LANA-H2B inh 135
Cc1ccc(S(=O)(=O)N2C[C@@H]3CCCC[C@@H]3[C@@H](C)[C@H]2c2cn(Cc3ccccc3)c3ncccc23)cc1	none (no result: LANA-H2B inh, HDAC3 inhib, JMJD2C inh, T cell HTS)
CN(C(=O)CS(=O)(=O)c1cn(CC(=O)N2CCCCC2)c2ccccc12)c1ccccc1	none
COc1ccccc1C(CNC(=O)c1ccc(S(=O)(=O)N2CCCCC2)cc1)N(C)C (stereo not drawn)	LANA-H2B inh active (no result: DSG3 Ab inh)
COc1ccc(NC(=O)CN(C)C(=O)CCCSc2nc3ccccc3[nH]2)cc1	none
CC1(C)Cc2nc3sc4c(=O)[nH]cnc4c3cc2CS1	DSG3 Ab inh 80
Cc1ccc2nc(NC(=O)C3CCN(c4ncnc5sc(C)c(C)c45)CC3)sc2c1	DSG3 Ab inh 86
COc1ccc(NC(=O)CSc2nnnn2Cc2ccccc2)cc1	DSG3 Ab inh 65
O=C(Cc1ccccc1)NCC(=O)N1CCN(c2ccc(F)cc2)CC1	none (no result: LANA-H2B inh, HDAC3 inhib, JMJD2C inh, T cell HTS, Arrestin-AP2 inh)
COc1cc(C(=O)Nc2ccc(Oc3ncnc4sc(-c5ccccc5)cc34)cc2)cc(OC)c1OC	DSG3 Ab inh -10
CC1=C([N+](=O)[O-])C(c2ccccc2C(F)(F)F)NC(=O)N1C (stereo not drawn)	LANA-H2B inh 30
O=C(CSc1ncnc2ccccc12)c1ccco1	HDAC3 inhib 40
Cc1ccccc1NC(=O)Cc1nnc(SCC(=O)NC2CCCC2)n1C	DSG3 Ab inh 88
Cc1ccc(SCCCCN2CCNCC2)cc1	LANA-H2B inh 17.6
O=C(COc1ccccc1)NCC(=O)N1CCCCCC1	LANA-H2B inh 50 (no result: JMJD2C inh)
COCCN(C(=O)/C=C/c1ccccc1)c1nnc(-c2cccnc2)s1	LANA-H2B inh 56.1
COc1ccc(Cc2nnc(N/N=C/c3ccc(N(C)C)cc3)[nH]c2=O)cc1OC	DSG3 Ab inh 77
COc1ccc(N2CCN(C(=S)Nc3cccc(C)c3C)CC2)cc1	DSG3 Ab inh 49
C/C(=N\NC(=O)CCCCCNC(=O)c1ccccc1)c1ccccc1O	none
COC(=O)C1=C(C)N(Cc2ccccc2)C(=O)/C1=C\c1ccco1	none (no result: DSG3 Ab inh)
COc1ccc2nc(NC(=O)CSc3nc4cccnc4n3C)sc2c1	DSG3 Ab inh 84
CCOC(=O)c1ccc(NC(=S)N2CCN(S(C)(=O)=O)CC2)cc1	DSG3 Ab inh 57
COc1ccc(OC)c(C(=O)CN2C(=O)C(=O)N(C3CCCC3)C2=O)c1	none
O=C(Nc1ccn([C@H]2CC[C@@H](CO)O2)c(=O)n1)c1ccccc1	none
CCCN1CCC(NC(=O)Nc2ccc([N+](=O)[O-])cc2)CC1	none
COc1ccc([C@@H]2[C@@H]3C(=O)N(C(C)(C)C)C(=O)[C@@H]3[C@]3(C)C(=O)N(c4ccc(C(F)(F)F)cc4)C(=O)N23)cc1	none
CCCOc1c(Br)cc(C(=O)OCC(=O)NC(=O)c2cccn2C)cc1OC	LANA-H2B inh active
CC(=O)c1ccc(OCC(=O)OCC(=O)Nc2sccc2C(N)=O)cc1	LANA-H2B inh 15.7
Cc1cc(Cl)ccc1N(CC(=O)N=Nc1c(O)[nH]c2ccccc12)S(C)(=O)=O	none
Cn1c(Cn2c(=O)sc3ccccc32)nnc1SCC(=O)Nc1ccccc1	none
COCCn1c(-c2ccc(NC(C)=O)cc2)nc2c1c(=O)[nH]c(=O)n2CC(C)C	LANA-H2B inh 12.8
CC(=O)N1CCN(c2ccc(NC(=O)C(c3ccccc3)c3ccccc3)cc2)CC1	DSG3 Ab inh 38
CCCC(C)c1nnc(NC(=O)CS(=O)(=O)Cc2ccccc2)s1 (stereo not drawn)	LANA-H2B inh 30.4
Clc1ccccc1-c1nnc(-c2ccc3c(c2)OCO3)o1	DSG3 Ab inh 79
N#CCCn1cnc2c(=S)nc[nH]c21	LANA-H2B inh 9.9
Cn1cccc1C(=O)OCC(=O)Nc1sccc1C#N	none
COc1ccc(CCNC(=O)Cn2nnc(-c3cccs3)n2)cc1OC	none
CC(C)CCNC(=O)CN1N=C(c2ccc(Cl)cc2)CCC1=O	none
Oc1ccc(/C=N/Nc2ccnc3cc(Cl)ccc23)c(O)c1O	DSG3 Ab inh 93
Cc1ccc(SCCCCN2CCOCC2)cc1	DSG3 Ab inh 50.2
COc1ccccc1-c1noc(CCC(=O)NC2CCCCC2)n1	none
Cc1ccc(NC(=O)CSCC(=O)Nc2cc(S(=O)(=O)N3CCOCC3)ccc2OC(C)C)cc1	none (no result: LANA-H2B inh, HDAC3 inhib, JMJD2C inh, T cell HTS)
CCOC(=O)C1(Cc2cccc(Cl)c2)CCCN(C(=O)c2ccc(C)nc2)C1 (stereo not drawn)	DSG3 Ab inh 67
CCCCSCCCNC(=S)Nc1ccccc1C	none (no result: DSG3 Ab inh)
Cc1cc(C(=O)N2CCCC2C(=O)O)c(C)o1 (stereo not drawn)	LANA-H2B inh 17.8
O=C1CCC[C@@H]2Cc3nc4ccc(Cl)cc4cc3[C@@H]3CCN1[C@H]23	none (no result: LANA-H2B inh, HDAC3 inhib, JMJD2C inh, T cell HTS)
CCc1nc(N[C@@H](Cc2c[nH]c3ccccc23)C(=O)O)c2oc3ccccc3c2n1	none
CCOc1ccc(-n2nc3ccc(NC(=O)c4ccc5c(c4)OCCO5)cc3n2)cc1	DSG3 Ab inh 5.0
Cc1ccc(NC(=O)COC(=O)CCC(=O)c2cccs2)c(C)c1	DSG3 Ab inh 91
CCOc1ncccc1C(=O)OCC(=O)Nc1cc(S(=O)(=O)N2CCOCC2)ccc1Cl	none
NNC(=O)c1nc[nH]c1C(=O)Nc1ccccc1	none
Cc1ccccc1NC(=O)COC(=O)CCC(=O)c1cccs1	none (no result: LANA-H2B inh, HDAC3 inhib, JMJD2C inh, T cell HTS)
CN=C1NC(C)(C)C2CCC(C)(CC2)S1	none (no result: LANA-H2B inh, HDAC3 inhib, JMJD2C inh, T cell HTS)
CCc1noc(C)c1C(=O)NNC(=O)c1ccccc1	LANA-H2B inh 97
